In ChEMBL document CHEMBL3124742, “Synthesis and biological evaluation of new carbohydrate-substituted indenoisoquinoline topoisomerase I inhibitors and improved syntheses of the experimental anticancer agents indotecan (LMP400) and indimitecan (LMP776)” (J Med Chem, 2014):
The source made the active and inactive calls. The rule behind the calls is not given here.

Key:
[1] = Cytotoxicity against human NCI60 cells assessed as cell growth at 10 uM relative to vehicle-treated control; format: functional; conditions: read-out: Activity
Procedure, shortened: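 NCI-60 one-dose screen: roughly 60 human cancer cell lines exposed to 10^-5 M (10 μM) compound. Value is growth percent of treated cells relative to vehicle-treated control, averaged across the panel.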

[2] = target: T1, DNA topoisomerase 1 (Homo sapiens) (UniProt P11387); test: Inhibition of recombinant topoisomerase-1 (unknown origin) assessed as inhibition of 3'-[32P]-labeled DNA cleavage at 0.1 to 100 uM after 20 mins by PAGE analysis relative to control
T1 sequence (whole entry): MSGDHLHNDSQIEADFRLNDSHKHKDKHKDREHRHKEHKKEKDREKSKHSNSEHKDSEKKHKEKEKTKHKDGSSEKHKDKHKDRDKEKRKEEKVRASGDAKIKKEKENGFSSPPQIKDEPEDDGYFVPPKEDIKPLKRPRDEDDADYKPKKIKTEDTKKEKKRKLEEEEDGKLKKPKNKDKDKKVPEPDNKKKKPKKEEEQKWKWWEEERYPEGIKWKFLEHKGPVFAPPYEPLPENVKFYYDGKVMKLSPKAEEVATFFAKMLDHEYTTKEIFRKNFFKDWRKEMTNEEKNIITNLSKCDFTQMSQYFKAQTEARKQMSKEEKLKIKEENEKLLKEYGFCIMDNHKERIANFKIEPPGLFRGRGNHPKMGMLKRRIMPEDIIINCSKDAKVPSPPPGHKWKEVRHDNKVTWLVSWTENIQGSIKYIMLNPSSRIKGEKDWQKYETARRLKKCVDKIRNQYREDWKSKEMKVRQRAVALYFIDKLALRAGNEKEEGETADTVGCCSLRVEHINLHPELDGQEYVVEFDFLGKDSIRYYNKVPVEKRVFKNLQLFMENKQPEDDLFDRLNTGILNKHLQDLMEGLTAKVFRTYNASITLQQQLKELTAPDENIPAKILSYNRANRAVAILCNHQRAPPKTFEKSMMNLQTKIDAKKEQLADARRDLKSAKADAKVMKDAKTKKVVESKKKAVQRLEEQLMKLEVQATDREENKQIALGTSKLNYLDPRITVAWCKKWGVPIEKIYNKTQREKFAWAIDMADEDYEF

DU-145 = test: Growth inhibition of human DU145 cells; format: functional
Procedure, shortened: (§1)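 NCI-60 five-dose testing, 10^-8 to 10^-4 M, given only to compounds with significant growth inhibition in the 10 μM one-dose screen. Five-dose assay may be repeated.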

SN12C = test: Growth inhibition of human SN12C cells; format: functional; procedure, shortened: as §1
HOP-62 = test: Growth inhibition of human HOP62 cells; format: functional; procedure, shortened: as §1
[3] = Growth inhibition of human SF539 cells; format: functional; conditions: SF-539; procedure, shortened: as §1
[4] = target: Tyrosyl-DNA phosphodiesterase 1 (Homo sapiens, UniProt Q9NUW8); test: Inhibition of recombinant TDP1 (unknown origin) using N14Y as substrate after 15 mins by PAGE analysis
Procedure, shortened: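 Substrate is a 5'-[32P]-labelled single-stranded oligonucleotide with a 3'-phosphotyrosine (N14Y). It is incubated with 5 pM recombinant TDP1 ± test compound for 15 min at room temperature. Read-out is a gel.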

MCF7 = test: Growth inhibition of human MCF7 cells; format: functional; procedure, shortened: as §1
HCT-116 = test: Growth inhibition of human HCT116 cells; format: functional; procedure, shortened: as §1
OVCAR-3 = test: Growth inhibition of human OVCAR3 cells; format: functional; procedure, shortened: as §1
UACC-62 = test: Growth inhibition of human UACC62 cells; format: functional; procedure, shortened: as §1

Sequence of Tyrosyl-DNA phosphodiesterase 1 (Q9NUW8 whole entry): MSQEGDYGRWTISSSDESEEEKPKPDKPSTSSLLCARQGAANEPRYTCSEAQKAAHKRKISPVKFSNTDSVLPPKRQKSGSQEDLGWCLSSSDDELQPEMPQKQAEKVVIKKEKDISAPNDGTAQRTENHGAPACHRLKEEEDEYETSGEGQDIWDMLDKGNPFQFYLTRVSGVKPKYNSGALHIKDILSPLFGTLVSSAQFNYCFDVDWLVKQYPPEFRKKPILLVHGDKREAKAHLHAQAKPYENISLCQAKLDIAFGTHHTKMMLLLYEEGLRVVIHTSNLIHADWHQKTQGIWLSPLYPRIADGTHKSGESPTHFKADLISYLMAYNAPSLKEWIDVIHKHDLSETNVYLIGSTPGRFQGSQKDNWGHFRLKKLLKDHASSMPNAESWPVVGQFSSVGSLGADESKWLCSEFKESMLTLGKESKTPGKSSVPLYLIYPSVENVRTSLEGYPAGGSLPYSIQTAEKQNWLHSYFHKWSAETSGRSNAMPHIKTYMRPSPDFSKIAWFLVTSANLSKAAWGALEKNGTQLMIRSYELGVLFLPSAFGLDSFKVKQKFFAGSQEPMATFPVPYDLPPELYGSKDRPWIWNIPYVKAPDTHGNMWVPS

Structure (SMILES) | growth at 10 µM [1] | inhibition [2] | GI50 (DU-145) | GI50 (SN12C) | GI50 (HOP-62) | GI50 [3] | IC50 [4] | GI50 (MCF7) | GI50 (HCT-116) | GI50 (OVCAR-3) | GI50 (UACC-62)
O=C1c2ccccc2-c2c1c1ccc([N+](=O)[O-])cc1c(=O)n2C[C@@H](O)CO | -27% | 75% | 427 nM | 380 nM | 347 nM | 309 nM | > 111 µM | 56 nM | 138 nM | 398 nM | 
O=C1c2ccccc2-c2c1c1ccc([N+](=O)[O-])cc1c(=O)n2CC(O)CO (racemic) | -17.5% | 75% | 363 nM | 355 nM | 324 nM | 339 nM | > 111 µM | 60 nM | 138 nM | 479 nM | 
O=C1c2ccccc2-c2c1c1ccc([N+](=O)[O-])cc1c(=O)n2C[C@@H](O)[C@@H](O)[C@H](O)CO | -16.1% | Active | 3470 nM | 2690 nM |  | 1740 nM |  | 501 nM | 1200 nM | 2140 nM | 1100 nM
O=C1c2ccccc2-c2c1c1ccc([N+](=O)[O-])cc1c(=O)n2C[C@@H](O)[C@@H](O)[C@H](O)[C@H](O)CO | 73.2% | Active | > 100000 nM |  | > 100000 nM | 3390 nM |  | 724 nM |  | 5250 nM | 3470 nM
O=C1c2ccccc2-c2c1c1ccc([N+](=O)[O-])cc1c(=O)n2C[C@H](O)[C@H](O)[C@H](O)CO | -27.5% | Active | 550 nM | 380 nM | 407 nM | 234 nM | > 111 µM | 145 nM | 219 nM | 525 nM | 
O=C1c2ccccc2-c2c1c1ccc([N+](=O)[O-])cc1c(=O)n2C[C@@H]1O[C@H](CO)[C@@H](O)[C@H](O)[C@H]1O | 77.4% | 50% |  |  |  |  |  |  |  |  | 
O=C1c2ccccc2-c2c1c1ccc([N+](=O)[O-])cc1c(=O)n2C[C@H](O)[C@@H](O)[C@@H](O)[C@H](O)CO | 51.5% | Active | 9550 nM | 4270 nM | 5130 nM | 2570 nM | > 111 µM | 2950 nM |  | 6030 nM | 
COc1cc2c3c(n(C[C@H](O)[C@H](O)[C@H](O)CO)c(=O)c2cc1OC)-c1cc2c(cc1C3=O)OCO2 | 46.9% | 75% | 479 nM | 229 nM | 251 nM | 28 nM |  | 59 nM | 148 nM | 22 nM | 62 nM
COc1cc2c3c(n(C[C@@H](O)CO)c(=O)c2cc1OC)-c1cc2c(cc1C3=O)OCO2 | 31.6% | Active | 40 nM | 37 nM | 36 nM | 32 nM | > 111 µM | 29 nM | 36 nM |  | 
COc1cc2c3c(n(CC(O)CO)c(=O)c2cc1OC)-c1cc2c(cc1C3=O)OCO2 (racemic) | 27.1% | Active | 36 nM | 35 nM | 31 nM | 23 nM | > 111 µM | 21 nM | 26 nM | 52 nM | 
COc1cc2c3c(n(C[C@H](O)[C@@H](O)[C@H](O)CO)c(=O)c2cc1OC)-c1cc2c(cc1C3=O)OCO2 | 5.32% | Active | 138 nM | 85 nM | 27 nM | 21 nM | > 111 µM | 34 nM | 59 nM | 96 nM | 52 nM
COc1cc2c3c(n(C[C@@H](O)[C@@H](O)[C@H](O)CO)c(=O)c2cc1OC)-c1cc2c(cc1C3=O)OCO2 | 34.7% | Active | 2510 nM | 457 nM | 676 nM | 214 nM | > 111 µM | 79 nM | 891 nM | 794 nM | 195 nM
COc1cc2c3c(n(C[C@@H]4O[C@H](CO)[C@@H](O)[C@H](O)[C@H]4O)c(=O)c2cc1OC)-c1cc2c(cc1C3=O)OCO2 | 97.7% | 50% |  |  |  |  |  |  |  |  | 
COc1cc2c3c(n(C[C@@H](O)[C@H](O)[C@H](O)CO)c(=O)c2cc1OC)-c1cc2c(cc1C3=O)OCO2 | 52.8% | 75% | 50100 nM | 234 nM | 50100 nM | 174 nM | > 111 µM | 148 nM | 355 nM | 50100 nM | 155 nM
O=C1c2ccccc2-c2c1c1ccc([N+](=O)[O-])cc1c(=O)n2C[C@@H](O)[C@H](O)[C@H](O)CO | -9.21% | Active | 3160 nM |  | 1910 nM | 1450 nM |  | 912 nM | 1350 nM | 1700 nM | 
O=C1c2ccccc2-c2c1c1ccc([N+](=O)[O-])cc1c(=O)n2C[C@H](O)[C@@H](O)[C@H](O)CO | -14.6% | Active | 457 nM | 295 nM | 363 nM | 214 nM |  | 96 nM | 141 nM | 407 nM | 
COc1cc2c3c(n(C[C@@H](O)[C@@H](O)[C@H](O)[C@H](O)CO)c(=O)c2cc1OC)-c1cc2c(cc1C3=O)OCO2 | 79.5% | Active |  |  |  |  | > 111 µM |  |  |  | 
COc1cc2c3c(n(C[C@H](O)[C@@H](O)[C@H](O)[C@H](O)CO)c(=O)c2cc1OC)-c1cc2c(cc1C3=O)OCO2 | 87.5% | 75% |  |  |  |  | > 111 µM |  |  |  | 
COc1cc2c3c(n(C[C@H](O)[C@@H](O)[C@@H](O)[C@H](O)CO)c(=O)c2cc1OC)-c1cc2c(cc1C3=O)OCO2 | 82.3% | 50% |  |  |  |  |  |  |  |  | 
COc1cc2c3c(n(C[C@H](O)CO)c(=O)c2cc1OC)-c1cc2c(cc1C3=O)OCO2 | 7.1% | Active | 34 nM | 30 nM | 28 nM | 25 nM | > 111 µM | 10 nM | 21 nM | 48 nM | 17 nM
